SR-BI DiI inh – mouse SR-BI HDL lipid transfer inhibition; inhibition, % at 12.5 µM; ldlA[mSR-BI] CHO cells, DiI-HDL uptake fluorescence, 3 h; hit rate 0.96% among 320,000;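 active = mean replicate inhibition of at least 70% and a set share of replicates each scoring 70 or more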
Target sequence (Q61009 whole entry, looked up): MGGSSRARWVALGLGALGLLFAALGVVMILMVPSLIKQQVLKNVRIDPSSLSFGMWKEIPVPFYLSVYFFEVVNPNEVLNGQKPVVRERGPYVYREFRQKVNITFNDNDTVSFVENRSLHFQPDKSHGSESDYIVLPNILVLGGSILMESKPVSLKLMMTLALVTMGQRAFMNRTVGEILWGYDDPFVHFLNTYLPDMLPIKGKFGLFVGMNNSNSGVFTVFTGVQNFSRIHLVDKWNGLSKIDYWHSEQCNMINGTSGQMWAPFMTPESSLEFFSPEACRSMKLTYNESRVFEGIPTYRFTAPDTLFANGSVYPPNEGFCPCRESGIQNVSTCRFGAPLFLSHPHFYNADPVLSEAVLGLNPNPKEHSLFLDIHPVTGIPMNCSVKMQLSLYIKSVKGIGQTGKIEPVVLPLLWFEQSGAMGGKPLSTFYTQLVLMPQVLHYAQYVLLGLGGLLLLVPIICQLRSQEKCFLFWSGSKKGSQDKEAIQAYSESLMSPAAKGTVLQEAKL
SR-BI DiI-HDL act – enhances SR-BI lipid uptake from DiI-HDL; CHO ldlA[mSR-BI] cells, DiI-HDL uptake fluorescence, 3 h; 100 = double the neutral-control signal; activation, % at 12.5 µM; hit rate 0.096% among 320,000; AID 504775;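 active = mean replicate activation of at least 60% and every replicate at or above 60%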
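Test system: SR-BI-overexpressing, LDLR-lacking CHO cells. Measured by: DiI fluorescence, bottom read. Medium: Ham's F12 with 0.5% BSA, HEPES 25 mM, pH 7.4. Timing: 3 h uptake period with compound, 37 °C.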
Hep lipid drop – hepatic lipid droplet formation modulation. AML12 mouse hepatocytes, oleate lipid droplets, BODIPY imaging. inhibition, % at 6.5 µM. hit rate 0.4% among 240,000;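 active = lipid droplet intensity inhibited by at least 50%, with more than 500 cells counted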
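Assay system: AML12 mouse liver cells | Compound dosing: One dose, 6.5 µM compound | Read-out basis: Droplet intensity reduction, % inhibition | Measured by: Fluorescence imaging, 20x objective, two fields per well | Schedule: Overnight treatment with compound plus oleate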
Yeast superoxide – lowers age-related superoxide in aged yeast cells; S. cerevisiae aged cells, superoxide DHE fluorescence; stronger effect = lower value; superoxide response (% of plate mean), % at 10 µM; hit rate 0.18% among 330,000; AID 2690;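 active = superoxide response under a set limit, about three screen SD below normal, cut at about 65% in these data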;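 also: yeast aged for seven days with compound at 30 °C before DHE staining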
AHR activator – activators of human aryl hydrocarbon receptor | AID 2796 | P35869 | hit rate 2.5% among 320,000 | AHR-responsive luciferase reporter cells, luminescence | activation, % at 5 µM; in the data active = activation above about 47%
SMARCA2 act – SMARCA2 function activation, primary screen; MG213 cells, MMTV-luciferase reporter, dexamethasone, overnight; activation, % at 9.1 µM; hit rate 1% among 370,000; AID 652017; in the data active = activation above about 7.8%
Hep lipid conf – confirmation of inhibitors of hepatic lipid droplet formation; shares compounds with Hep lipid drop; AML12 mouse hepatocytes, BODIPY lipid droplet imaging; droplets induced with 100 µM oleic acid; inhibition, % at 5.2 µM; hit rate 65% among 870; AID 463183;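 active = inhibition of lipid droplet metric at least 50%, with more than 300 cells in each of four replicates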
AML12 tox img – toxic to AML12 mouse hepatocytes in counter-screen; z-score at 5 µM; DAPI nuclear morphology cytotoxicity imaging; stronger effect = higher value; cells fed 100 µM oleate overnight; hit rate 3% among 870; shares compounds with Hep lipid drop; in the data active = z-score above about 6.3;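 also: compound exposure lasted overnight at 37 °C before fixation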
AML12 tox conf – confirmation of cytotoxicity in AML12 mouse hepatocytes. shares compounds with Hep lipid drop. AML12 mouse hepatocyte viability, ATP luminescence; cells loaded with 100 µM oleic acid. cytotoxicity, % at 50 µM. 530 tested, under 10 active;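 active = cytotoxicity above 50% in each of four replicates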;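 also: compound exposure lasted overnight at 37 °C before the ATP read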
A number is an active result; – = inactive; ? = inconclusive; · = not tested or not shown; ! = not confirmed by another sample. An excerpt weighted towards active compounds, which were near 4.3% of everything screened.

SMILES | SR-BI DiI inh | SR-BI DiI-HDL act | Hep lipid drop | Yeast superoxide | AHR activator | SMARCA2 act | Hep lipid conf | AML12 tox img | AML12 tox conf
c1ccc2c(c1)CCCC2C1=NCCN1 (configuration not stated) | – | – | 53.3 | – | – | – | – | – | ·
O=C(NCCO)c1cc2ccccc2cc1O | – | – | 50.1! | – | – | – | – | – | ·
COc1ccc(CC(=O)OCC(=O)N2N=C(c3ccccc3)CC2c2ccc(OC)cc2)cc1 (configuration not stated) | – | – | 82 | – | – | – | 107 | – | ·
COc1ccc(N(C(=O)CCl)C(C(=O)NCCc2ccccc2)c2cccs2)cc1Cl (configuration not stated) | – | – | 127.0 | – | – | – | ? | 34.5 | ·
CCCC(=O)OC12CCCN(C1)/C(=C/c1cccc(N(C)C)c1)C2 (configuration not stated) | · | · | · | · | · | – | · | · | ·
CCCNCc1cc(Br)ccc1OCC(=O)NCCc1ccccc1 | – | – | – | – | – | – | · | · | ·
Cc1nn(CCC(=O)NNC(=O)Nc2ccccc2F)c(C)c1[N+](=O)[O-] | · | · | · | · | · | – | · | · | ·
Cc1cc(N2CCNC[C@H]2C)ccc1N1CCN(Cc2ccccc2)[C@H](C)C1 | · | · | · | · | · | – | · | · | ·
CCc1ccc(OCc2ccc(C(=O)O)o2)cc1 | – | – | 59.2 | – | – | – | – | – | ·
O=C1C(=Cc2ccco2)CCC1=Cc1ccco1 | – | – | · | · | · | – | · | · | ·
Cc1ccccc1-c1nc2sc3c(c2c(=O)n1N)CCCC3 | – | – | – | – | – | – | · | · | ·
CCCCOc1ccccc1C(=O)N(Cc1ccco1)C1CCS(=O)(=O)C1 (configuration not stated) | – | – | 50.9 | – | – | – | – | – | –
CSc1ccccc1OCc1cc(C(=O)NCc2cccc(C)n2)no1 | – | – | – | – | – | – | · | · | ·
COc1cc(SC)ccc1C(=O)OC(C)C(=O)Nc1ccc(NC(C)=O)cc1 (configuration not stated) | – | – | 59.4 | – | – | – | 86.8 | – | –
Cc1ccccc1Nc1nc(-c2sc(NC(=O)c3ccco3)nc2C)cs1 | – | – | – | – | – | – | · | · | ·
O=S1(=O)N[C@@H](Cc2ccccc2)COc2cccc(N3CCCCC3)c21 | · | · | · | · | · | – | · | · | ·
O=C(NCc1ccc2c(c1)OCO2)c1cc(-c2ccccc2)c(N2CCOCC2)s1 | – | – | 73 | – | – | · | 109 | – | –
CCCOc1nccc2c1n(C)c(=O)n2C | · | · | · | · | · | – | · | · | ·
C[C@@H]1CCCCO[C@@H](CN(C)C(=O)Nc2ccc(C(F)(F)F)cc2)[C@@H](C)CN([C@H](C)CO)C(=O)c2cc(NS(=O)(=O)c3ccc(Cl)cc3)ccc2O1 | · | · | · | · | · | – | · | · | ·
FC(F)(F)COc1nc(N2CCOCC2)nc(N(c2ccccc2)c2ccccc2)n1 | – | – | 51.4 | – | – | – | 73.3 | – | –
CN1C(=O)[C@@]2(C3=C(CCCC3=O)OC3=C2C(=O)CC(C)(C)C3)c2ccccc21 | · | · | · | · | · | – | · | · | ·
N#C/C(=C\c1ccc(-c2ccccc2[N+](=O)[O-])o1)C(=O)Nc1nc(-c2cccs2)cs1 | – | – | 72.1 | – | 58.5 | – | 101.2 | – | –
CCN1CCN(C(=O)N(CC(=O)Nc2ccc(C(N)=O)cc2)S(=O)(=O)c2ccc(C)cc2)CC1 | – | – | · | · | · | – | · | · | ·
COc1ccc(C)cc1S(=O)(=O)N(CC(=O)O)c1ccc(C)cc1 | – | – | 53.3 | – | – | – | – | – | ·
C[C@H]1[C@@H](C(=O)N2CCCC2)Cc2nc3ccccc3nc2C[C@@H]1c1ccccc1 | · | · | · | · | · | – | · | · | ·
SMILES | SR-BI DiI inh | SR-BI DiI-HDL act | Hep lipid drop | Yeast superoxide | AHR activator | SMARCA2 act | Hep lipid conf | AML12 tox img | AML12 tox conf
O=C(OCc1cn(Cc2cccc(Cl)c2)nn1)N1CCCC1 | · | · | · | · | · | – | · | · | ·
CCc1ccc(CN(C(=O)c2cc3ccccc3oc2=O)C2CCS(=O)(=O)C2)cc1 (configuration not stated) | – | – | · | – | – | – | · | · | ·
COc1ccc(OC)c(/C=C/C(=O)N(C)CC(=O)Nc2cc(C)ccc2C)c1 | – | – | 59.7 | – | – | – | 94.8 | – | –
COc1ccc(NC(=O)N(CCc2c(C)[nH]c3ccccc23)Cc2cccs2)cc1OC | · | · | · | · | · | – | · | · | ·
CCOc1ccc(CCNC(=O)CSc2cc(=O)n(CC)c3ccccc23)cc1OCC | – | – | 93.3 | – | – | – | 105.1 | – | –
Nc1ccc2oc(-c3ccccc3Cl)nc2c1 | – | – | – | – | – | – | · | · | ·
COc1ccc(OC)c(S(=O)(=O)N2CCCCC2C(=O)N2CCCN(C)CC2)c1 (configuration not stated) | · | · | · | · | · | – | · | · | ·
Cc1[nH]c2ccccc2c1/C=N\NC(=O)c1ccccc1Cl | · | · | · | · | · | – | · | · | ·
CCOc1ccc(CCNC(=O)CS(=O)Cc2nc(-c3ccc(OC)c(OC)c3)oc2C)cc1OCC (configuration not stated) | – | – | 58 | – | – | – | 74 | – | –
O=C(Cn1cnc2ccccc2c1=O)N1CCCCC1 | · | · | · | · | · | – | · | · | ·
Cc1ccc(NC(=O)Cc2ccc3c(c2)CCCC3)cc1C | – | – | 53.0 | – | – | – | 64.3 | – | –
O=C(COC(=O)c1cc([N+](=O)[O-])ccc1N1CCOCC1)NCCc1ccccc1 | – | – | – | – | – | – | · | · | ·
CCOc1ccc(CCNC(=O)Cn2nc(C)c3c(C)n(-c4ccccc4)nc3c2=O)cc1OCC | – | – | 91 | – | – | – | 93 | – | –
CCC(C(=O)NCCc1ccccc1OC)n1nc(C)c2c(C)n(-c3ccccc3)nc2c1=O (configuration not stated) | – | – | 57 | – | – | – | 82 | – | –
CCn1c(=O)c2cc(C(=O)NCCC(C)C)sc2c2ccccc21 | – | – | 54.0 | – | – | – | 91.6 | – | –
Cc1cc(NC(=O)c2sccc2C)n(-c2nc3ccccc3[nH]2)n1 | 78 | – | 60 | – | – | – | 83 | – | –
CCOc1ccc(CCNC(=O)CSc2cc(=O)n(C)c3cc(Cl)ccc23)cc1OCC | – | – | 77.9 | – | – | – | 77.8 | – | –
O=C(Nc1nccs1)c1cccnc1 | – | – | – | – | – | – | · | · | ·
CCC(=O)Nc1c2c(nn1-c1ccc(C)cc1)CS(=O)(=O)C2 | – | – | 57 | – | – | · | – | – | ·
O=C(Nc1ncc2c(n1)-c1ccccc1CC2)c1ccccc1 | – | – | · | – | – | – | · | · | ·

Screens (PubChem)
